Holding throughout (assay type): functional, Homo sapiens
The nature of assay [1]: Inhibitory activity against the primary liver carcinoma (PLC) cell line PLC/PRF/5.
Assay [2] in a line: Inhibitory activity against colchicine resistant parent primary liver carcinoma (PLC) cell line PLC/PRF/5. Put shortly: (§1)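 PLC/PRF/5 cells were precultured 24 h at 37 °C in 5% CO₂ in 96-well plates, then given colchicine at 0.5 μg/mL. Test compounds were added in dilutions of 10⁻²–10⁻⁶ μg/mL and incubated 72 h at 37 °C in 5% CO₂. Survival was read by MTT. IC50 is the μg/mL giving 50% growth inhibition of the colchicine-resistant cells.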

Assay [3] in a line: Inhibitory activity against Colchicine resistant parent primary liver carcinoma (PLC) cell line PLC/PRF/5. Put shortly:
as §1

This passage reports IC50 results from ChEMBL document CHEMBL1135672, “QSAR evaluation of the Ch'an Su and related bufadienolides against the colchicine-resistant primary liver carcinoma cell line PLC/PRF/5(1)” (J Med Chem, 2002).

In brackets after ≈: the same amount, converted by molar mass.

On to `CC(=O)O[C@H]1CC[C@]2(C)C3CC[C@]4(C)[C@@H](c5ccc(=O)oc5)[C@@H](OC(C)=O)C[C@@]4(O)C3CC[C@@H]2C1` (stereo not given in full), for which the IC50 (as a rule, the midpoint of a concentration-inhibition curve) came out at 7.5 µg/mL (≈ 15.4 µM) in assay [1] and 21 µg/mL (≈ 43.2 µM) in assay [2].
On to `C[C@]12CCC3C(CC[C@@H]4CC(=O)CC[C@]34C)C1=CC[C@@H]2c1ccc(=O)oc1` (stereo not given in full), for which the IC50 in assay [1] was found to be 4.9 µg/mL (≈ 13.4 µM); in assay [3] it was 7.8 µg/mL (≈ 21.3 µM).
As to `CC(=O)O[C@H]1[C@H]2O[C@]23[C@@H]2CC[C@@H]4C[C@H](O)CC[C@]4(C)[C@H]2CC[C@]3(C)[C@H]1c1ccc(=O)oc1`, the results for the 50% inhibitory concentration (IC50) in assay [1] and in assay [2] were 0.098 µg/mL (≈ 0.221 µM) and 0.9 µg/mL (≈ 2.03 µM), respectively.
For `CC(=O)O[C@H]1CC[C@@]2(C)[C@H](CC[C@@H]3[C@@H]2CC[C@]2(C)[C@@H](C4=CC(=O)OC4)CC[C@]32O)C1` the same measures were 0.55 µg/mL (≈ 1.32 µM) and 0.5 µg/mL (≈ 1.2 µM).
In the case of `CC(=O)O[C@H]1CC[C@@]2(C)[C@H](CC[C@@H]3[C@@H]2CC[C@]2(C)[C@@H](c4ccc(=O)oc4)[C@@H](O)[C@H]4O[C@]342)C1`, the IC50 in assay [1] was found to be 0.098 µg/mL (≈ 0.221 µM); in assay [2], 3.4 µg/mL (≈ 7.68 µM).
In the case of `CC(=O)O[C@H]1[C@H]2O[C@]23[C@@H]2CC[C@@H]4CC(=O)CC[C@]4(C)[C@H]2CC[C@]3(C)[C@H]1c1ccc(=O)oc1`, the concentration for half-maximal inhibition (IC50) in assay [1] is 0.056 µg/mL (≈ 0.127 µM); in assay [2], 0.77 µg/mL (≈ 1.75 µM).
Turning to `COC(=O)CCCCCCC(=O)O[C@H]1CC[C@@]2(C)[C@H](CC[C@@H]3[C@@H]2CC[C@]2(C)[C@@H](c4ccc(=O)oc4)CC[C@]32O)C1`, the IC50 amounted to 0.009 µg/mL (≈ 0.0162 µM) in assay [1] and 0.094 µg/mL (≈ 0.169 µM) in assay [2].
For `CC(=O)O[C@H]1CC[C@@]2(C)[C@H](CC[C@@H]3[C@@H]2[C@H](O)C[C@]2(C)[C@@H](c4ccc(=O)oc4)CC[C@]32O)C1`, in that order: 0.06 µg/mL (≈ 0.135 µM) and 0.66 µg/mL (≈ 1.48 µM).
For `C[C@]12CC[C@H](OC(=O)CCCCCCC(=O)O)C[C@H]1CC[C@@H]1[C@@H]2CC[C@]2(C)[C@@H](C3=CC(=O)OC3)CC[C@]12O` the same measures were 5.2 µg/mL (≈ 9.8 µM) and 8.6 µg/mL (≈ 16.2 µM).
For `C[C@]12CC[C@@H](O)C[C@H]1CC[C@@H]1[C@@H]2CC[C@]2(C)[C@@H](c3ccc(=O)oc3)CC[C@]12O` the same measures were 0.076 µg/mL (≈ 0.197 µM) and 0.077 µg/mL (≈ 0.199 µM).
Take `CC(=O)O[C@H]1CC[C@@]2(C)[C@H](CC[C@@H]3[C@@H]2CC[C@]2(C)[C@@H](c4ccc(=O)oc4)CC[C@]32O)C1`: the values for the 50% inhibitory concentration (IC50) in assay [1] and in assay [2] were 0.0002 µg/mL (≈ 0.000467 µM) and 0.009 µg/mL (≈ 0.021 µM), respectively.
Regarding `COC(=O)C/C=C(\C=O)C1[C@@H](O)C(=O)[C@H]2[C@@H]3CC[C@@H]4C[C@@H](O)CC[C@]4(C)[C@H]3CC[C@]12C` (stereo not given in full), the IC50 in assay [1] is 8.4 µg/mL (≈ 19.4 µM); in assay [2] it was more than 50 µg/mL.
For the compound `C[C@]12CC[C@H](O)C=C1CCC1C2CC[C@]2(C)[C@@H](c3ccc(=O)oc3)CC[C@]12O` (stereo not given in full), the half-inhibitory concentration (IC50) turned out to be 0.00031 µg/mL (≈ 0.000806 µM) in assay [1] and 0.00032 µg/mL (≈ 0.000832 µM) in assay [2].
For `C[C@]12CC[C@H](O)C[C@H]1CC[C@@H]1[C@@H]2CC[C@]2(C)[C@@H](c3ccc(=O)oc3)CC[C@]12O` [BUFALIN], in that order: 0.00028 µg/mL (≈ 0.000724 µM) and 0.00028 µg/mL (≈ 0.000724 µM).
As to `C[C@]12CC[C@H](O)C[C@H]1CC[C@@H]1[C@@H]2CC[C@]2(C)[C@@H](c3ccc(=O)oc3)C[C@H]3O[C@]132` [BUFOGENIN], the IC50 was determined as 0.077 µg/mL (≈ 0.2 µM) in assay [1] and 0.076 µg/mL (≈ 0.198 µM) in assay [2].
For `CC(=O)O[C@H]1C[C@]2(O)[C@@H]3CC[C@@H]4C[C@@H](O)CC[C@]4(C)[C@H]3CC[C@]2(C)[C@H]1c1ccc(=O)oc1` [BUFOTALIN], the values for the IC50 in assay [1] and in assay [2] were 0.00034 µg/mL (≈ 0.000765 µM) and 0.0026 µg/mL (≈ 0.00585 µM), respectively.
With `CC(=O)O[C@H]1[C@H]2O[C@]23[C@@H]2CC[C@@H]4C[C@@H](O)CC[C@]4(C)[C@H]2CC[C@]3(C)[C@H]1c1ccc(=O)oc1` [CINOBUFAGIN], the values for the 50% inhibitory concentration (IC50) in assay [1] and in assay [2] were 0.00074 µg/mL (≈ 0.00167 µM) and 0.00092 µg/mL (≈ 0.00208 µM), respectively.
`CC(=O)O[C@H]1[C@H]2O[C@]23[C@@H]2CC[C@]4(O)C[C@@H](O)CC[C@]4(C)[C@H]2CC[C@]3(C)[C@H]1c1ccc(=O)oc1` [CINOBUFOTALIN]: the concentration for half-maximal inhibition (IC50) in assay [1] stood at 0.001 µg/mL (≈ 0.00218 µM); in assay [2] it was 0.008 µg/mL (≈ 0.0174 µM).
As to `C[C@]12CC[C@H](O)C[C@H]1CC[C@@H]1[C@@H]2CC[C@]2(C)[C@@H](c3ccc(=O)oc3)[C@@H](O)C[C@]12O` [DESACETYLBUFOTALIN], the IC50 in assay [1] is 0.00078 µg/mL (≈ 0.00194 µM); in assay [2] it was 0.008 µg/mL (≈ 0.0199 µM).
`C[C@]12CC[C@H](O)C[C@H]1CC[C@@H]1[C@@H]2CC[C@]2(C)[C@@H](c3ccc(=O)oc3)[C@@H](O)[C@H]3O[C@]132` [DESACETYLCINOBUFAGIN]: the IC50 in assay [1] came to 0.52 µg/mL (≈ 1.3 µM); in assay [2], 4.8 µg/mL (≈ 12 µM).
For `C[C@]12CC[C@H](O)C[C@@]1(O)CC[C@@H]1[C@@H]2CC[C@]2(C)[C@@H](c3ccc(=O)oc3)[C@@H](O)[C@H]3O[C@]132` [DESACETYLCINOBUFOTALIN], in that order: 0.67 µg/mL (≈ 1.61 µM) and 0.64 µg/mL (≈ 1.54 µM).
On to `C[C@]12CC[C@H](O)C[C@H]1CC[C@@H]1[C@@H]2CC[C@]2(C)[C@@H](C3=CC(=O)OC3)CC[C@]12O` [DIGITOXIGENIN], for which the IC50 in assay [1] is 0.00087 µg/mL (≈ 0.00232 µM); in assay [2] it was 0.0092 µg/mL (≈ 0.0246 µM).
For `C[C@]12CC[C@H](O)C[C@H]1CC[C@@H]1[C@@H]2[C@H](O)C[C@]2(C)[C@@H](c3ccc(=O)oc3)CC[C@]12O` [GAMABUFOTALIN], in that order: 0.00023 µg/mL (≈ 0.000571 µM) and 0.0008 µg/mL (≈ 0.00199 µM).
For `C[C@]12CC[C@H](O)C[C@@]1(O)CC[C@@H]1[C@@H]2CC[C@]2(C)[C@@H](C3=CC(=O)OC3)CC[C@]12O` [PERIPLOGENIN] the same measures were 0.061 µg/mL (≈ 0.156 µM) and 0.75 µg/mL (≈ 1.92 µM).
As for `C[C@]12CC[C@H](O)C[C@@]1(O)CC[C@@H]1[C@@H]2CC[C@]2(C)[C@@H](c3ccc(=O)oc3)CC[C@]12O` [TELOCINOBUFAGIN], the IC50 worked out at 0.000345 µg/mL (≈ 0.000857 µM) in assay [1] and 0.0026 µg/mL (≈ 0.00646 µM) in assay [2].
